Bioassay records as filed in PubChem BioAssay.
FN deposition inh = fibronectin deposition inhibition. AH1F fibroblasts, Alexa488-fibronectin deposition fluorescence, overnight. inhibition, % at 12.6 µM. 0.086% of 350,000 active. AID 743247;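 active means mean inhibition across replicates of 30% or more, regardless of how many single replicates reach that level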
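Material: AH1F fibroblast monolayer depositing Alexa488-labelled fibronectin into matrix / Amount: 10000 AH1F cells per well / Signal: fluorescence 485/525 nm / Medium: DMEM, 2% serum / Compound: single dose, pinned / Incubation: 1 h cell adhesion before compound, then overnight fibronectin incubation / Reagent: Alexa488-FN, 24 nM final / Read-out: inhibition of fibronectin deposition signal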
ERp5 inh = inhibitors of human ERp5; ERp5 insulin aggregation, absorbance 650 nm, 90 min; inhibition, % at 9.99 µM; 0.05% of 350,000 active; AID 651711;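 active means mean replicate inhibition above about 25%, with every replicate also reaching it, limit read from the data, passing the limit was not always enough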
Target sequence (Q15084 whole entry, looked up): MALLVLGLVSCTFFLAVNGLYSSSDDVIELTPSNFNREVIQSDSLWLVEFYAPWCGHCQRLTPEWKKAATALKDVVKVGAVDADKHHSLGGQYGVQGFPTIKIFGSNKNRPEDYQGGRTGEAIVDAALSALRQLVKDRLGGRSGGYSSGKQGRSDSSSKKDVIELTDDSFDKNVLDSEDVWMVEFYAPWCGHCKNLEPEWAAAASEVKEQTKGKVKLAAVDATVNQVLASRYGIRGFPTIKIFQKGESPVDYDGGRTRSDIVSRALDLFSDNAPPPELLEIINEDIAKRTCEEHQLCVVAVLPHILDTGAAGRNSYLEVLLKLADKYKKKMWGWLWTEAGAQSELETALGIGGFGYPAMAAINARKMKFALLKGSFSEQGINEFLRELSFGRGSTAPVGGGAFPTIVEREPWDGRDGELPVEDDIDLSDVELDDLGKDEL
PvdQ acylase = P. aeruginosa PvdQ acylase inhibition | 0.063% of 340,000 active | AID 488965 | inhibition, % at 10 µM | purified PvdQ acylase, fluorescence plate reader; in the data active means inhibition above about 30%, passing the limit was not always enough
rRNA inh HTS = inhibitors of bacterial rRNA selective over humanized ribosomes. 1.6% of 350,000 active. AID 720706. E. coli WT GFP vs humanized-ribosome RFP mutants, fluorescence, 24 h; active compounds read low; DMSO median 0, no signal -100. GFP signal change (wild-type ribosome), % (no concentration beside the values);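 active means significant combined selectivity score with lowered wild-type GFP, culture density cut under 30%, mutant RFP and density less affected; inactive means any of these conditions unmet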
Env fusion inh = blocks HIV Env-driven cell-cell fusion. inhibition, % at 12.3 µM. 1.1% of 360,000 active. AID 651610. HeLa-JRFL Env/CEM21 cell fusion, luciferase;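 active means mean replicate inhibition score of at least 50 and every replicate individually at or above 50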
PDI inh = inhibitors of human protein disulfide isomerase | P07237 | PDI insulin aggregation turbidity, A650, 90 min | inhibition, % at 10 µM | 0.052% of 350,000 active | AID 588391;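 active means mean inhibition across replicates of 30% or more, whatever share of single replicates reach that level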
Numbers stand for hits; . = inactive; ? = inconclusive; / = no result shown; [ ] = dose if it differs, or a comment. In the library only some 2.2% were active in any assay of this set; here they are far more common.

SMILES | FN deposition inh | ERp5 inh | PvdQ acylase | rRNA inh HTS | Env fusion inh | PDI inh
O=C(O)CN1C(=O)/C(=C\c2ccc(OC(=O)c3ccco3)cc2)SC1=S | . | . | . | . | . | 43.1
CCn1c(SCC(=O)Nc2ccccc2)nc2c(c1=O)SCC2 | . | . | / | / | . | .
COc1ccc(CC(N)c2csc(NC(=O)Nc3ccccc3Oc3ccccc3)n2)cc1 (stereo unspecified) | . | . | / | . | 100 | .
C[C@H]1CCCCO[C@@H](CN(C)S(=O)(=O)c2cccs2)[C@@H](C)CN([C@@H](C)CO)C(=O)c2cc(NS(=O)(=O)c3ccccc3)ccc2O1 | . | . | / | . | 62.5[16.7 µM] | /
COCC(=O)Nc1cccc2ccccc12 | . | / | . | / | . | .
O=C1CC[C@@H]2c3[nH]c4ccccc4c3CCN12 | / | . | / | / | . | /
O=C(N/N=C/c1ccc(N2CCOCC2)cc1)C1CC1 | . | . | . | . | . | 38
C=CCOC(=O)C1=C[C@H](c2coc3ccccc3c2=O)C[C@H](OCc2ccc(CO)cc2)O1 | . | . | . | -21.0 | . | .
Cc1ccc(NC(=O)c2ccc(Cl)c(NC(=O)c3cccs3)c2)cc1 | . | . | . | -37 | . | .
CCC(=O)N[C@H]1C=C[C@@H](CC(=O)NCc2cc(F)cc(F)c2)O[C@@H]1CO | . | . | / | . | . | /
COc1ccc(C(C)=O)cc1CSc1nnc(-c2ccccc2O)n1-c1ccccc1 | / | . | . | -27 | / | .
O=C(NNC(=O)c1cc2ccccc2o1)c1ccncc1 | . | . | . | . | / | .
CSc1cccc(NC(=O)CCNC(=O)c2ccco2)c1 | . | . | . | . | . | .
CN1c2ccc(-c3ccc(C#N)cc3)cc2[C@@H]2[C@@H](CCN2C(=O)CC2CC2)[C@H]1CO | . | . | / | . | / | /
N#C/C(=C\c1ccco1)c1nc2ccccc2s1 | / | / | ? | / | . | .
CC(C)[C@H]1C(=O)N[C@H](c2ccccc2)CC=CC[C@@H](C)Oc2ccccc2C(=O)N1C (mixture of isomers) | . | / | / | . | / | /
O=c1cc(CSc2nnnn2-c2ccc(O)cc2)nc2sccn12 | . | . | . | . | . | 38.9
C[C@H](CO)N1C[C@H](C)[C@H](CN(C)Cc2ccc(Cl)c(Cl)c2)Oc2c(NS(=O)(=O)c3ccc(Cl)cc3)cccc2C1=O | / | . | / | / | 91.1[16.7 µM] | /
CO[C@H]1CN(C)C(=O)c2ccc(NC(=O)C3CCCC3)cc2OC[C@@H](C)N(CC2CC2)C[C@H]1C | . | . | / | . | / | /
CC1CCCN(c2nc(N(C)c3ccccc3)nc(N)c2[N+](=O)[O-])C1 (stereo unspecified) | . | . | . | -16.9 | . | .
COc1cccc(/C=N/NC(=S)Nc2cccc(S(=O)(=O)N(C)C)c2)c1 | . | . | . | -18.5 | . | .
C=CCOc1cccc(C(=O)N2CCCC(Nc3ccc(F)cc3)C2)c1 (stereo unspecified) | / | . | . | -25.8 | . | .
C[C@]12CC[C@@H]3c4ccc(O)cc4CC[C@H]3[C@@H]1CC[C@@H]2OC(=O)CCC(=O)O | . | . | . | / | . | .
CCCC(=O)Nc1ccc2c(c1)C(=O)N(C)C[C@@H](OC)[C@H](C)CN(C(=O)c1cnccn1)[C@H](C)CO2 | . | . | / | . | / | /
O=C1C(=Cc2ccc(Cl)cc2)Cc2ccccc21 | . | . | / | / | . | /
SMILES | FN deposition inh | ERp5 inh | PvdQ acylase | rRNA inh HTS | Env fusion inh | PDI inh
C[C@@H]1CN([C@H](C)CO)C(=O)c2cc(C#CC3CCCCC3)cnc2O[C@@H]1CN(C)C(=O)Nc1ccccc1 | . | . | / | . | . | /
Cc1cc(C)c2[nH]c(C(=O)Nc3ccc4c(c3)OCO4)cc2c1 | . | . | . | . | . | .
Cc1ccc(-c2nn3c(C)nnc3s2)cc1NC(=O)c1ccc(-c2ccc(Cl)cc2Cl)o1 | . | / | . | / | 114.6 | .
CCOC(=O)[C@@H]1[C@H]2COc3ccc(Br)cc3[C@@H]2N2C(=O)N(c3ccc(Cl)cc3)C(=O)[C@@]12C | . | . | . | . | 66.7 | .
CC(=O)N1[C@@H]2c3ccc(-c4ccccc4F)c(=O)n3C[C@@H]2[C@@H](CO)[C@@H]1C(=O)NCC1CC1 | / | . | / | . | / | /
Cc1nnc(NC(=O)C2c3ccccc3Oc3ccccc32)s1 | / | / | . | / | / | .
COc1ccc(NC(=O)N(C)C[C@@H]2Oc3ccc(NC(=O)Nc4c(C)noc4C)cc3C(=O)N([C@H](C)CO)C[C@@H]2C)cc1 | / | / | / | . | . | /
COC(=O)c1ccc(NC(=O)c2ccc(CN3CCOCC3)cc2)cc1 | . | / | . | / | 83.7 | .
C[C@@H]1CN([C@H](C)CO)C(=O)c2cc(NC(=O)CCCCCC(=O)Nc3ccccc3N)ccc2O[C@@H]1CN(C)C(=O)Nc1ccccc1 | / | / | / | . | / | /
C[C@H]1CCCCO[C@@H](CN(C)Cc2ccc(C(F)(F)F)cc2)[C@@H](C)CN([C@@H](C)CO)C(=O)c2cc(NC(=O)Nc3ccc4c(c3)OCO4)ccc2O1 | / | . | / | . | 86[16.7 µM] | /
O=C(NC1=C(NC2CCS(=O)(=O)C2)C(=O)c2ccccc2C1=O)c1ccccc1 (stereo unspecified) | . | . | . | . | 56.6 | .
CC[C@]1(C(=O)OC)[C@H]2C(=O)N(Cc3ccccc3)C(=O)[C@H]2[C@H]2CN=C(SCc3ccc(C(=O)OC)cc3)N21 | / | . | . | -26 | . | .
CCCn1c(=S)[nH]c2cc(C(=O)N3CCCC(C(=O)OCC)C3)ccc2c1=O (stereo unspecified) | / | / | . | / | 83.6 | .
CCOC(=O)Cc1csc(NC(=O)Cc2ccc(Cl)cc2)n1 | . | . | . | -22 | . | .
C[C@@H]1CN([C@@H](C)CO)C(=O)c2cc(Br)cnc2O[C@H]1CN(C)Cc1ccccn1 | / | . | / | . | . | /
OC(CN1CCOCC1)Cn1c(-c2cccc(Cl)c2)nc2ccccc21 (stereo unspecified) | . | / | 32 | / | . | .
CS(=O)(=O)Nc1ccc2c(c1)[C@H]1C[C@@H](CC(=O)NCc3ccccc3)O[C@H](CO)[C@H]1O2 | . | . | / | . | . | /
Cc1ccccc1NC(=O)Nc1nnc([C@@H]2C[C@H](O)[C@@H](CO)O2)s1 | . | . | / | . | . | .
O=C(CC(C(=O)N1CCc2ccccc21)n1ccnc1)NCc1cccnc1 (stereo unspecified) | . | / | . | / | . | .
Cc1ccccc1/C=C1\C(=O)Nc2ccc(F)cc21 | . | . | . | . | . | .
CO[C@H]1CN(C)C(=O)c2cc(NC(=O)C3CCCC3)ccc2OC[C@H](C)N(C(C)=O)C[C@@H]1C | . | / | / | . | . | /
COc1ccc(CN(C)C[C@@H]2OCCCC[C@H](C)Oc3ccc(NC(=O)Nc4ccc(C(F)(F)F)cc4)cc3C(=O)N([C@@H](C)CO)C[C@@H]2C)cc1 | / | . | / | . | 75.5[16.7 µM] | /
C[C@@H]1CCCCO[C@H](CN(C)C(=O)Cc2ccccc2)[C@@H](C)CN([C@H](C)CO)C(=O)c2cc(NC(=O)c3ccncc3)ccc2O1 | / | . | / | . | . | /
